Data from ChEMBL document CHEMBL1828547, “Synthesis and antimalarial activity of 2-guanidino-4-oxoimidazoline derivatives” (J Med Chem, 2011).
Converted amounts (≈) assume the structure as drawn. The source made the active and inactive calls. No cut-off for these calls is given here.

Tests used:
[1] = Metabolic stability in human assessed as half life at 160 mg/kg, po by LC-MS/MS analysis; assay type: ADME, organism-based; parameters: dose 160 mg/kg, route oral
[2] = Metabolic stability in mouse assessed as half life at 160 mg/kg, po by LC-MS/MS analysis; assay type: ADME, organism-based; parameters: dose 160 mg/kg, route oral
Plasmodium falciparum [3] = assay: Antimalarial activity against blood stage Plasmodium falciparum D6 assessed as [3H]-hypoxanthine uptake after 24 hrs by scintillation counting; assay type: functional, organism-based
Plasmodium falciparum [4] = assay: Antimalarial activity against blood stage Plasmodium falciparum W2 assessed as [3H]-hypoxanthine uptake after 24 hrs by scintillation counting; assay type: functional, organism-based
Plasmodium falciparum [5] = assay: Antimalarial activity against blood stage Plasmodium falciparum TM91C235 assessed as [3H]-hypoxanthine uptake after 24 hrs by scintillation counting; assay type: functional, organism-based
Plasmodium berghei [6] = assay: Antimalarial activity against Plasmodium berghei […] mouse model assessed as causal prophylactic activity at 160 mg/kg, po administered one day before infection, on day of infection and one day post infection; assay type: functional, organism-based; parameters: dose 160 mg/kg
Outline: (§1)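 Sporozoite-challenged exoerythrocytic mouse model using P. berghei. Compound ground and suspended in hydroxyethylcellulose with Tween 80 for oral dosing, given once daily for 3 consecutive days: day before, 4 h before, and day after sporozoite inoculation. Dose in (mg/kg)/day. Mice are scored for protection (causal prophylaxis) and for delay in patency.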

Plasmodium berghei [7] = assay: Antimalarial activity against Plasmodium berghei […] mouse model assessed as delay in patency time at 320 mg/kg, po administered one day before infection, on day of infection and one day post infection; assay type: functional; outline: as §1
Plasmodium berghei [8] = assay: Antimalarial activity against Plasmodium berghei […] mouse model assessed as causal prophylactic activity at 320 mg/kg, po administered one day before infection, on day of infection and one day post infection; assay type: functional, organism-based; parameters: dose 320 mg/kg
Outline: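 Sporozoite-inoculated P. berghei exoerythrocytic (EE) mouse model. Compound ground and suspended in hydroxyethylcellulose plus Tween 80 for oral dosing, given once daily for 3 consecutive days: day before, 4 h before, and day after sporozoite inoculation (days −1, 0, 1). Dose in (mg/kg)/day. Read-out is mice protected per group (causal prophylaxis) or delay in patency.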

Plasmodium berghei [9] = assay: Antimalarial activity against Plasmodium berghei […] mouse model assessed as delay in patency time at 160 mg/kg, po administered one day before infection, on day of infection and one day post infection; assay type: functional; outline: as §1
Plasmodium berghei [10] = assay: Antimalarial activity against Plasmodium berghei […] mouse model assessed as causal prophylactic activity at 40 mg/kg, po administered one day before infection, on day of infection and one day post infection; assay type: functional, organism-based; parameters: dose 40 mg/kg; outline: as §1
Plasmodium cynomolgi [11] = assay: Antimalarial activity against Plasmodium cynomolgi infected in rhesus monkey assessed as delay in patency time at 50 mg/kg, po administered one day before infection, on day of infection followed by 1 day post infection; assay type: functional
Outline: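 Rhesus monkeys challenged with P. cynomolgi sporozoites. Oral dosing on days −1, 0 and 1 in HECT or MC vehicle, with dose in (mg/kg)/day. Read-out is the first day of patency and the delay in patency relative to vehicle-treated controls.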

[12] = Metabolic stability in human assessed as half life at 320 mg/kg, po by LC-MS/MS analysis; assay type: ADME, organism-based; parameters: dose 320 mg/kg, route oral
[13] = Metabolic stability in mouse assessed as half life at 320 mg/kg, po by LC-MS/MS analysis; assay type: ADME, organism-based; parameters: dose 320 mg/kg, route oral; conditions: in vivo
Plasmodium cynomolgi [14] = assay: Antimalarial activity against Plasmodium cynomolgi infected in rhesus monkey assessed as time delayed in relapse of patency at 10 mg/kg/day, po administered for 7 days; assay type: functional
Outline: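 Rhesus monkeys that developed P. cynomolgi parasitemia in the prophylaxis test were used once parasitemia reached 5000 parasites/mm³. Oral chloroquine 10 (mg/kg)/day was given for 7 days, with test agent given alongside. Relapse was monitored. Monkeys with no relapse after 100 days were counted as radically cured. Relapsing controls were retreated with chloroquine and followed for a second relapse.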

Structure (SMILES)	half-life [1] [min]	half-life [2] [min]	IC50 (Plasmodium falciparum [3]) [µg/mL]	IC50 (Plasmodium falciparum [4]) [µg/mL]	IC50 (Plasmodium falciparum [5]) [µg/mL]	Activity (Plasmodium berghei [6])	Time (Plasmodium berghei [7]) [days]	Activity (Plasmodium berghei [8])	Time (Plasmodium berghei [9]) [days]	Activity (Plasmodium berghei [10])	Time (Plasmodium cynomolgi [11]) [days]	half-life [12] [min]	half-life [13] [min]	Time (Plasmodium cynomolgi [14]) [days]
CC(C)/N=C(\NC1=NC(=O)CN1c1ccc(Cl)c(Cl)c1)Nc1ccc(Cl)c(Cl)c1	39.2	27.2	1.66 (≈ 3.51 µM)	2.86 (≈ 6.04 µM)	2.83 (≈ 5.98 µM)	inactive	1	inactive						
CC(C)N1CC(=O)N=C1N/C(=N\C(=O)C(C)(C)C)Nc1ccc(Cl)c(Cl)c1	> 60	> 60	3.19 (≈ 7.74 µM)	4.9 (≈ 11.9 µM)	> 1.28				3	inactive	0			
CC(C)N/C(=N/C(=O)OC(C)(C)C)NC1=NC(=O)CN1c1cccc(Cl)c1Cl			0.56 (≈ 1.31 µM)	0.63 (≈ 1.47 µM)	0.9 (≈ 2.1 µM)							> 60	> 60	
CC/N=C(\NC1=NC(=O)CN1C(C)C)Nc1ccc(Cl)c(Cl)c1			3.38 (≈ 9.49 µM)	2.27 (≈ 6.37 µM)	3.01 (≈ 8.45 µM)									
CC(C)(C)OC(=O)/N=C(\NC1=NC(=O)CN1C(C)(C)C)Nc1ccc(Cl)c(Cl)c1	< 10	< 10	2.9 (≈ 6.56 µM)	> 5	> 5	Active								
CC(C)N1CC(=O)N=C1N/C(=N/c1ccc(Cl)c(Cl)c1)N1CCCCC1	28	18	> 5	1.98 (≈ 5 µM)		inactive								
CCC(CC)C(=O)/N=C(\NC1=NC(=O)CN1C(C)C)Nc1ccc(Cl)c(Cl)c1			0.06 (≈ 0.141 µM)	0.09 (≈ 0.211 µM)	0.16 (≈ 0.375 µM)	inactive	3		2			14	5	
CC(C)N1CC(=O)N=C1N/C(=N/c1ccc(Cl)c(Cl)c1)N1CCCC1	> 60	> 60	> 5	2.2 (≈ 5.75 µM)	> 5				2					
CCOC(=O)/N=C(\NC1=NC(=O)CN1C(C)C)Nc1ccc(Cl)c(Cl)c1			2.86 (≈ 7.15 µM)	2.8 (≈ 7 µM)		inactive	2		2			34.3	> 60	
CN1CC(=O)N=C1NC(=N)Nc1ccc(Cl)c(Cl)c1	> 60	> 60	3.42 (≈ 11.4 µM)	2.57 (≈ 8.56 µM)	3.31 (≈ 11 µM)	inactive								
CC(C)n1cc(OC(=O)C(C)(C)C)nc1N/C(=N\C(=O)C(C)(C)C)Nc1ccc(Cl)c(Cl)c1	> 60	> 60	> 12	> 12	> 12	inactive								
CCC(CC)C(=O)/N=C(\NC1=NC(=O)CN1c1cccc(Cl)c1Cl)NC(C)C			0.78 (≈ 1.83 µM)	1.55 (≈ 3.64 µM)			2					59.2	> 60	
CCN(CC)CCCC(C)Nc1ccnc2cc(Cl)ccc12 (stereo unspecified) [CHLOROQUINE]														11
CC(C)N/C(=N\C(=O)C(C)(C)C)NC1=NC(=O)CN1c1ccc(Cl)c(Cl)c1			4.65 (≈ 11.3 µM)	4.87 (≈ 11.8 µM)			2		2			40.5	13.5	
CC(C)N1CC(=O)N=C1N/C(=N\C(C)(C)C)Nc1ccc(Cl)c(Cl)c1	39.7	1.72	3 (≈ 7.81 µM)	1.49 (≈ 3.88 µM)	5.2 (≈ 13.5 µM)	inactive								
